Measured values published in ChEMBL document CHEMBL5678818, “Discovery of potent SOS1 inhibitors that block RAS activation via disruption of the RAS-SOS1 interaction” (Proc Natl Acad Sci U S A, 2019).

How the values were obtained:
[1] = target: T1, Son of sevenless homolog 1 (Homo sapiens) (UniProt Q07889); assay: Binding affinity to N-terminal His10-tagged wild-type recombinant human SOS1 catalytic domain (564 to 1049 residues) expressed in Escherichia coli assessed as change in entropy by ITC analysis
T1 sequence (whole entry): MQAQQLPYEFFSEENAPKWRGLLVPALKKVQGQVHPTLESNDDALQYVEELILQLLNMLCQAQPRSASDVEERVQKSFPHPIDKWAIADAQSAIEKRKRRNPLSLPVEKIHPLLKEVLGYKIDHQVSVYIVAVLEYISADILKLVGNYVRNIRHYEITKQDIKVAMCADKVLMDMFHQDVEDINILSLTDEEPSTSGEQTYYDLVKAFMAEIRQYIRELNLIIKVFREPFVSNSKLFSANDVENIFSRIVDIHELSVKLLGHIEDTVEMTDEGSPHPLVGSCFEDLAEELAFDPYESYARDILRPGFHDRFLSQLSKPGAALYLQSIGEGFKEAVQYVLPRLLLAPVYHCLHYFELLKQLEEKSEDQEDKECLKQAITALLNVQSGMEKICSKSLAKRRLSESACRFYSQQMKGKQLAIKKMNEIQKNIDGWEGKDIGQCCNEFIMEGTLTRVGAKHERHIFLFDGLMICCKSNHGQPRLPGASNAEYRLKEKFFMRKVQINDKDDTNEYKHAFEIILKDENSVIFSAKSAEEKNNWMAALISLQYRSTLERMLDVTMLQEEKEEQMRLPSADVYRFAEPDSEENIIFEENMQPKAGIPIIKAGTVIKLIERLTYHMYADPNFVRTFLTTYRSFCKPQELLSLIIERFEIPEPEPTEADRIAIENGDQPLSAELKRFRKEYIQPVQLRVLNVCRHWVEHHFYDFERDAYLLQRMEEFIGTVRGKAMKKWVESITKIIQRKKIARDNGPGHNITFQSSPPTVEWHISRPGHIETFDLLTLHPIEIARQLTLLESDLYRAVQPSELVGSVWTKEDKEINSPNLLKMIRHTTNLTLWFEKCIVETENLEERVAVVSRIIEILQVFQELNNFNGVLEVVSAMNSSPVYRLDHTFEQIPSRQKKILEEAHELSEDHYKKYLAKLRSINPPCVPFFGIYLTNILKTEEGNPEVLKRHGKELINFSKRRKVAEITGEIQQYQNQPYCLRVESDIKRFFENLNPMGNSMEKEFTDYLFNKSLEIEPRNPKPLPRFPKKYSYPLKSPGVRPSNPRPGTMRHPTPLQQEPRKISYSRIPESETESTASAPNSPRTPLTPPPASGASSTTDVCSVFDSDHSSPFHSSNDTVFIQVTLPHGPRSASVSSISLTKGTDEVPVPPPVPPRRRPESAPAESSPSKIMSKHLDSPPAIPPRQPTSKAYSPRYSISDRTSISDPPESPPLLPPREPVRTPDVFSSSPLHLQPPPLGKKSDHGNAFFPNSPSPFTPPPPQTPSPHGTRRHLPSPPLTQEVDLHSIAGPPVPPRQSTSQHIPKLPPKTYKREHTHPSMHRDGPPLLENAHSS

K562 = assay: Antiproliferative activity against human K562 cells assessed as inhibition of cell viability incubated for 72 hrs by Cell Titer Glo assay; type: functional, cell-based; settings: K562, 72 h
How it was run: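 K-562 cells (wild-type KRAS, sourced from ATCC) were tested for antiproliferative response.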

[2] = test system: Mast/stem cell growth factor receptor Kit (Homo sapiens), P10721 [V559D,T670I]; assay: Inhibition of KIT V559D/T670I mutant (unknown origin) assessed as residual activity at 1000 nM by KINOMEscan analysis relative to control
[3] = target: Tyrosine-protein kinase FRK (Homo sapiens) (UniProt P42685); assay: Inhibition of FRK (unknown origin) assessed as residual activity at 1000 nM by KINOMEscan analysis relative to control
[4] = target: Aurora kinase B (Homo sapiens) (UniProt Q96GD4); assay: Inhibition of AURKB (unknown origin) assessed as residual activity at 1000 nM by KINOMEscan analysis relative to control
[5] = target: Serine/threonine-protein kinase RIO2 (Homo sapiens) (UniProt Q9BVS4); assay: Inhibition of RIOK2 (unknown origin) assessed as residual activity at 1000 nM by KINOMEscan analysis relative to control
[6] = test system: Tyrosine-protein kinase ABL1 (Homo sapiens), P00519 [F317L]; assay: Inhibition of nonphosphorylated ABL1 F317L mutant (unknown origin) assessed as residual activity at 1000 nM by KINOMEscan analysis relative to control
[7] = target: NT-3 growth factor receptor (Homo sapiens) (UniProt Q16288); assay: Inhibition of TRKC (unknown origin) assessed as residual activity at 1000 nM by KINOMEscan analysis relative to control
[8] = target: Ribosomal protein S6 kinase alpha-1 (Homo sapiens) (UniProt Q15418); assay: Inhibition of N-terminal RSK1 kinetic domain 1 (unknown origin) assessed as residual activity at 1000 nM by KINOMEscan analysis relative to control
[9] = target: Fibroblast growth factor receptor 1 (Homo sapiens) (UniProt P11362); assay: Inhibition of FGFR1 (unknown origin) assessed as residual activity at 1000 nM by KINOMEscan analysis relative to control
[10] = target: T2, cGMP-dependent protein kinase 2 (Homo sapiens) (UniProt Q13237); assay: Inhibition of PRKG2 (unknown origin) assessed as residual activity at 1000 nM by KINOMEscan analysis relative to control
T2 sequence (whole entry): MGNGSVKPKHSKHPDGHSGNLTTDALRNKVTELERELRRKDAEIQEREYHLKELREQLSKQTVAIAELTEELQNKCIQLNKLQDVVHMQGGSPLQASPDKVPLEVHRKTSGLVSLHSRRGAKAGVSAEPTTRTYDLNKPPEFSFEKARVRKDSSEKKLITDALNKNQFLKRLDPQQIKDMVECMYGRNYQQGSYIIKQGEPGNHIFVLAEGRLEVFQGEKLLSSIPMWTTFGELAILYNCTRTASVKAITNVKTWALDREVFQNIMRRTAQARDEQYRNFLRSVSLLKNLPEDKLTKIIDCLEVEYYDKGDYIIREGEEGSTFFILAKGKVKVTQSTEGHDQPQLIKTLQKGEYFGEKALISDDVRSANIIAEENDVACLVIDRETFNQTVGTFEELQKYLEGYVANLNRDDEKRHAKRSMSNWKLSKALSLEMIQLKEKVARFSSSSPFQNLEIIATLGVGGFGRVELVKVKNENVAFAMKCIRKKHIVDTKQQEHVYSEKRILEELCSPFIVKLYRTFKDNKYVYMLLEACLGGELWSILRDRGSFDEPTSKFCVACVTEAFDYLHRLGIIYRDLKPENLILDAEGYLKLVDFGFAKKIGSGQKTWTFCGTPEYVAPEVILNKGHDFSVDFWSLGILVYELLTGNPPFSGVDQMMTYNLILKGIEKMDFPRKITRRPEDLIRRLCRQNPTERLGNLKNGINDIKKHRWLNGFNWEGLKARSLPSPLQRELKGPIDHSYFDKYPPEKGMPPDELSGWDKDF

Sequence of Tyrosine-protein kinase FRK (Homo sapiens) (P42685 whole entry): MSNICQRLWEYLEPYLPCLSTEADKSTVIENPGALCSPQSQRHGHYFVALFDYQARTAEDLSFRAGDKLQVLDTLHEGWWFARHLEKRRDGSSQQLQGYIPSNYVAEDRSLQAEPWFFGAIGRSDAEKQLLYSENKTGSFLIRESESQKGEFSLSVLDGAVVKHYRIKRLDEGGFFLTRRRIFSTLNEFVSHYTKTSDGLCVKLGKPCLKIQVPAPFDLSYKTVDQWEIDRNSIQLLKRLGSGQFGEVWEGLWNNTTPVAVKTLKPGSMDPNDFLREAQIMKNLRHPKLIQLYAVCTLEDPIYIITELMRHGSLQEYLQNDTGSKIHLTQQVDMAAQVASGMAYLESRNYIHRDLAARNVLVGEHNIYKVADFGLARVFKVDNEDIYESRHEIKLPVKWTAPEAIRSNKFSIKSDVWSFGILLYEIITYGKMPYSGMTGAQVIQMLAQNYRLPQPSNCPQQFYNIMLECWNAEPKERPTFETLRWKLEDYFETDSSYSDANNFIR
Sequence of Mast/stem cell growth factor receptor Kit (Homo sapiens), P10721 [V559D,T670I] (P10721 whole entry V559D/T670I): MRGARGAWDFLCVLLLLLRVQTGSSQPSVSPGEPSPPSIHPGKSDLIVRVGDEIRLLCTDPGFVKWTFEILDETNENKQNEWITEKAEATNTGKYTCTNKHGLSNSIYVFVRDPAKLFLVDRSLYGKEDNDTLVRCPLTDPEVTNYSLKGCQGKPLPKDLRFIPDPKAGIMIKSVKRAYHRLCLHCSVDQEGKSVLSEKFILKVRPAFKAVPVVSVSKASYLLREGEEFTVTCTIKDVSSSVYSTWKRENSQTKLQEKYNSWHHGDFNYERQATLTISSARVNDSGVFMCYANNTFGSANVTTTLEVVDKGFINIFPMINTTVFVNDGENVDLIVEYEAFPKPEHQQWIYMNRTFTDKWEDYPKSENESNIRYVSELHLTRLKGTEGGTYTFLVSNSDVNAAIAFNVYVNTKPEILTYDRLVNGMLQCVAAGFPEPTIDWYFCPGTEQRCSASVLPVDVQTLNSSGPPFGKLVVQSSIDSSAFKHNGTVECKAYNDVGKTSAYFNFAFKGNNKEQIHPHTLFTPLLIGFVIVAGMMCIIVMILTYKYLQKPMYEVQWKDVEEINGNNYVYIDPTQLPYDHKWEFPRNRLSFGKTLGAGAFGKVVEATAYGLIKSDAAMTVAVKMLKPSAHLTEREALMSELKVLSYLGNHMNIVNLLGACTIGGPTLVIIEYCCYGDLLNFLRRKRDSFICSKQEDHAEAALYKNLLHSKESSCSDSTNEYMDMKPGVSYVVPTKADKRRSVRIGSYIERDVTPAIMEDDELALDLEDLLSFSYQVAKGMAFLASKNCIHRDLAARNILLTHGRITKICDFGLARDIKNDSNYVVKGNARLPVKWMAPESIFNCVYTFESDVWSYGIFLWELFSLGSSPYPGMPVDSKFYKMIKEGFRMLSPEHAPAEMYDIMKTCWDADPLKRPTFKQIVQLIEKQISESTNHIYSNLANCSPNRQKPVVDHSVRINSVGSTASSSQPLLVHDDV
Sequence of NT-3 growth factor receptor (Homo sapiens) (Q16288 32-839 limits assumed): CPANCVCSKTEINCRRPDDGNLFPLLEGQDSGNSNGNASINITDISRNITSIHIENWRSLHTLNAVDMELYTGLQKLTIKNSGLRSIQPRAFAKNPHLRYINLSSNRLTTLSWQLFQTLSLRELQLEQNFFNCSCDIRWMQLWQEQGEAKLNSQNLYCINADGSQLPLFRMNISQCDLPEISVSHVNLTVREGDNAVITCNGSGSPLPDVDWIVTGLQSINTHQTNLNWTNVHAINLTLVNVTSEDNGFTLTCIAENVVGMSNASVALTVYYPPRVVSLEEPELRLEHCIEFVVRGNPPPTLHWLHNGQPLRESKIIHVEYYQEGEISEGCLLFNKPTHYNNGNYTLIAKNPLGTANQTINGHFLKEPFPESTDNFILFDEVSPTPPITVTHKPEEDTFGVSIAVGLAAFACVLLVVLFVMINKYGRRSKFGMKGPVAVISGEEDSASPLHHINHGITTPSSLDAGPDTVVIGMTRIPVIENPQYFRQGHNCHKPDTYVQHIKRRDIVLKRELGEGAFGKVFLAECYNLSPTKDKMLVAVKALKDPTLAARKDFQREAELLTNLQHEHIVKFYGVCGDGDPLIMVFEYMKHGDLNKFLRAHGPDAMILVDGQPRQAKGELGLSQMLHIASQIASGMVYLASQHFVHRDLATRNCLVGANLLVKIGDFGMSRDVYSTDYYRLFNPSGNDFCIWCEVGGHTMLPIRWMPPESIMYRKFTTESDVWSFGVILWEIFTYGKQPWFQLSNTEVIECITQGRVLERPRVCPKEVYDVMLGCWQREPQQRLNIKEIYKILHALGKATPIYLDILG
Sequence of Tyrosine-protein kinase ABL1 (Homo sapiens), P00519 [F317L] (P00519 whole entry F317L): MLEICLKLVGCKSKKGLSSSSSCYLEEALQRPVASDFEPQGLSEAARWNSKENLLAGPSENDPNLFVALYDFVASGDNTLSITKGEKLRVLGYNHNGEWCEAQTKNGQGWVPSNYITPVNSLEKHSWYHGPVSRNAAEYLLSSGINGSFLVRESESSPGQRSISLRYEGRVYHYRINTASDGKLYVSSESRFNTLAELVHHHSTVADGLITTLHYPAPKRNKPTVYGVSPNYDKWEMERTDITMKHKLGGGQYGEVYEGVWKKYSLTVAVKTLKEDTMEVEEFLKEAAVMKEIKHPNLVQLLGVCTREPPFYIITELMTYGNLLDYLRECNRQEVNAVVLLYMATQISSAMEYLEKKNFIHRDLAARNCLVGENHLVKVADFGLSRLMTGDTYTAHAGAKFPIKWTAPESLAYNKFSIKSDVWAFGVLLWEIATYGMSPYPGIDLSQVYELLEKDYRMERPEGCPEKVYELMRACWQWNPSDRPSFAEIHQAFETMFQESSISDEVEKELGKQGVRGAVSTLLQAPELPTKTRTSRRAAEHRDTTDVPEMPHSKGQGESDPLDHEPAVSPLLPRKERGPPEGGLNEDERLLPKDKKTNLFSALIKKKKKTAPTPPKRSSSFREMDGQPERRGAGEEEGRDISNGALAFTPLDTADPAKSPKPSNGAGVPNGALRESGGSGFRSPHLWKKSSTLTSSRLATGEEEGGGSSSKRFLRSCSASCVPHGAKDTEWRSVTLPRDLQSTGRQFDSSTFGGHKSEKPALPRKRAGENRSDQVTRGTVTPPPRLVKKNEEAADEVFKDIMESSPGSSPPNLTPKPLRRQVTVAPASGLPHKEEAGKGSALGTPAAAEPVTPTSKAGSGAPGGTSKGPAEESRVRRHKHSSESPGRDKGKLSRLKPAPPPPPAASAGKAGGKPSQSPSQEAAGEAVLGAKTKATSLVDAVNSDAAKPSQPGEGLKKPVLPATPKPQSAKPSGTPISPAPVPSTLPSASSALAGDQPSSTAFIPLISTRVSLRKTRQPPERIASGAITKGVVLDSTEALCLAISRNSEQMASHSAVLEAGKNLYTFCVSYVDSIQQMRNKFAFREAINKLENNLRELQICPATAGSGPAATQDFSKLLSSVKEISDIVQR
Sequence of Serine/threonine-protein kinase RIO2 (Homo sapiens) (Q9BVS4 whole entry, looked up): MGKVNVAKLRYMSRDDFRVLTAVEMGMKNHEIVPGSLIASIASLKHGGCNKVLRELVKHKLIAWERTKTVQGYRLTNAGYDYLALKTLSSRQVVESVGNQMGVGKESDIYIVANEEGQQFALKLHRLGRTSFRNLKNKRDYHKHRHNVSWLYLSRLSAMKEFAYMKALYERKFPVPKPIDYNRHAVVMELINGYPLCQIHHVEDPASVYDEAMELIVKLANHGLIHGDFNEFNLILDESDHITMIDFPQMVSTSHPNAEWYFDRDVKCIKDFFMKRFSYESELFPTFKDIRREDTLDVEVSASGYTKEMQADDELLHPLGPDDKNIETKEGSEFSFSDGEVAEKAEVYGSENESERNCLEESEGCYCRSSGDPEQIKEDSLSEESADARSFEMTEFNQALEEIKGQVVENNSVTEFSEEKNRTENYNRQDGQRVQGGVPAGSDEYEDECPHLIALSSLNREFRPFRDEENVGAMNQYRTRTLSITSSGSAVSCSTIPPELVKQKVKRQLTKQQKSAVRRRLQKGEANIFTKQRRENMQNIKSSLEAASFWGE
Sequence of Aurora kinase B (Homo sapiens) (Q96GD4 whole entry): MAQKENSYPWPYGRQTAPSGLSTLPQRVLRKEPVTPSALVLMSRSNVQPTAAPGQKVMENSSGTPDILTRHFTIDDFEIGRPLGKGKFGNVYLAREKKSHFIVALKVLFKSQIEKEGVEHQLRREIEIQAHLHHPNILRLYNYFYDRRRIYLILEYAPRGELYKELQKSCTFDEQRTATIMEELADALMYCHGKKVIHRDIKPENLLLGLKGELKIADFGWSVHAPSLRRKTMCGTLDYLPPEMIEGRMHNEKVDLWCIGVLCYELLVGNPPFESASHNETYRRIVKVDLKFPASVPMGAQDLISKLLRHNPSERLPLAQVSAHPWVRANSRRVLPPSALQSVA
Sequence of Ribosomal protein S6 kinase alpha-1 (Homo sapiens) (Q15418 whole entry, the tested form may be a part): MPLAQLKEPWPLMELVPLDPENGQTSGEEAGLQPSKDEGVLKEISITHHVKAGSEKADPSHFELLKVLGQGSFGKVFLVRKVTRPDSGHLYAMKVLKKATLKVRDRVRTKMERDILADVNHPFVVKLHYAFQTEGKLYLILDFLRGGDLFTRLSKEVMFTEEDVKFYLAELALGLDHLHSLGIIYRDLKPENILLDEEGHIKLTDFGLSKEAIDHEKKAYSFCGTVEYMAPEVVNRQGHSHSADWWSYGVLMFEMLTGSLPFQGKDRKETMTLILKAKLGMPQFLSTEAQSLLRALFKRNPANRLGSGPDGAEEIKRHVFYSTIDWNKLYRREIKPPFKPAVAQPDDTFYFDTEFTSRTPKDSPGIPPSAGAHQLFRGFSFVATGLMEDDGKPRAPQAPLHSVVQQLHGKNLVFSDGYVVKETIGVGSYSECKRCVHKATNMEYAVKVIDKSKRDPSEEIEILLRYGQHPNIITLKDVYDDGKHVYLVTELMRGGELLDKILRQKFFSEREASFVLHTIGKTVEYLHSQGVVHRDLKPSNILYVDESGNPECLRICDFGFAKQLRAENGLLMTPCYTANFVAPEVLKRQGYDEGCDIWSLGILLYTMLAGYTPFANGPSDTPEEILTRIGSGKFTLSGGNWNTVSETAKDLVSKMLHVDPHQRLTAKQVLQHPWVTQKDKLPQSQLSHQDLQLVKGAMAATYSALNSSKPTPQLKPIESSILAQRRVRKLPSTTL

Structure (SMILES) | -TdeltaS [1] | IC50 (K562) | Activity [2] | Activity [3] | Activity [4] | Activity [5] | Activity [6] | Activity [7] | Activity [8] | Activity [9] | Activity [10]
CNCc1ccccc1-c1csc([C@@H](C)Nc2nc(C)nc3cc(OC)c(OC)cc23)c1 [BAY-293] | 5.5 kcal/mol | 1.09 µM | – | – | – | – | – | – | – | – | –
COc1cc2nc(C)nc(N[C@H](C)c3cccc(-c4cn[nH]c4)c3)c2cc1OC | – | 3.1 µM | 92% | 76% | 79% | 61% | 99% | 88% | 95% | 65% | 98%
COc1cc2ncnc(N[C@H](C)c3cccc4ccccc34)c2cc1OC | 5.5 kcal/mol | – | 73% | 94% | 98% | 82% | 99% | 95% | 76% | 80% | 91%
